This is an account of results in ChEMBL document CHEMBL4130456 (ACS Med Chem Lett, 2017).

Series [1] deals with T1, Phosphatidylinositol 4,5-bisphosphate 3-kinase catalytic subunit beta isoform (Homo sapiens, UniProt P42338). Kind of series: Inhibition of recombinant PI3Kbeta (unknown origin) using phosphatidyl inositol/n-Octyl-glucoside as substrate measured after 60 mins by KinaseGlo assay. On the technique in general: Kinase-Glo reads ATP consumption through a luciferase reaction.

For series [2], the target named is Phosphatidylinositol 4,5-bisphosphate 3-kinase catalytic subunit gamma isoform (Homo sapiens, UniProt P48736). Kind of series: Inhibition of PI3Kgamma (unknown origin) using phosphatidyl inositol as substrate measured after 30 mins by Alexa Fluor647-labelled ADP tracer based TR-FRET assay.
The target in series [3] is T2, Phosphatidylinositol 4,5-bisphosphate 3-kinase catalytic subunit delta isoform (Homo sapiens, UniProt O00329).
T2 sequence (O00329 whole entry): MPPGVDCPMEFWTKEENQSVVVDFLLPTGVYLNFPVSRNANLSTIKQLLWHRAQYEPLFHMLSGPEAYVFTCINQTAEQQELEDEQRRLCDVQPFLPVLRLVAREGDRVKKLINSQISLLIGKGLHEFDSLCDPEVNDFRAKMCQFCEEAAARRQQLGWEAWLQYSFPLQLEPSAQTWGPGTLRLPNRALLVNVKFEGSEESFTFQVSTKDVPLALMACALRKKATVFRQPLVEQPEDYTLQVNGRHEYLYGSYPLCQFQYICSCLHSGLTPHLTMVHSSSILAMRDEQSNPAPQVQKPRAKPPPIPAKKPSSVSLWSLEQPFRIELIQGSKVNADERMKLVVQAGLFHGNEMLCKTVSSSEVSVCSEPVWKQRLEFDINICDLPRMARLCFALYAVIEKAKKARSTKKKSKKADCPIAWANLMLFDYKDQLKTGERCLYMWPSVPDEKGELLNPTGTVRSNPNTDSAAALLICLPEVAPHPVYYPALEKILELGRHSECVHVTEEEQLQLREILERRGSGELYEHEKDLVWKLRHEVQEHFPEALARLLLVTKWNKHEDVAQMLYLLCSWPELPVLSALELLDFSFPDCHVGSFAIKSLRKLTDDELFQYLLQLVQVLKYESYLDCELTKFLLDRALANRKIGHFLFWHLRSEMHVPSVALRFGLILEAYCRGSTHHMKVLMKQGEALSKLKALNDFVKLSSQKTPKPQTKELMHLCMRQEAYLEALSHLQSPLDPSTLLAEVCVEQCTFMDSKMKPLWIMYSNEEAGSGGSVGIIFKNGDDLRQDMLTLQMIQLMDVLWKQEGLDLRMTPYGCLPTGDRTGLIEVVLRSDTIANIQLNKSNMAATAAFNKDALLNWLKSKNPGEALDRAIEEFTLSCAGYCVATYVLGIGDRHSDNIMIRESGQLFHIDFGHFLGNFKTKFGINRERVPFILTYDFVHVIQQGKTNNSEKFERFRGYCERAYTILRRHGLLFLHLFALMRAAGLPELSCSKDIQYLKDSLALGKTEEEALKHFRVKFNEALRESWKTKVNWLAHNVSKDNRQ
Nature of the series: Inhibition of PI3Kdelta (unknown origin) using phosphatidyl inositol as substrate measured after 60 mins by Alexa Fluor647-labelled ADP tracer based TR-FRET assay. (Time-resolved FRET reads energy transfer from a long-lived donor to a nearby acceptor.)

Series [4] concerns the target T1, Phosphatidylinositol 4,5-bisphosphate 3-kinase catalytic subunit beta isoform. Kind of series: Inhibition of recombinant human myristoylated PI3Kbeta catalytic domain expressed in Rat1 cells assessed as reduction in Akt phosphorylation at […] residue after 1 hr by alpha screen Surefire assay. Type of series: cell-based. Background: In Alpha technology, singlet oxygen from a donor bead excites a nearby acceptor bead.

Series [5] concerns the target T2, Phosphatidylinositol 4,5-bisphosphate 3-kinase catalytic subunit delta isoform. Nature of the series: Inhibition of recombinant human myristoylated PI3Kdelta catalytic domain expressed in Rat1 cells assessed as reduction in Akt phosphorylation at […] residue after 1 hr by alpha screen Surefire assay. Type of series: cell-based.
The target in series [6] is T3, Phosphatidylinositol 4,5-bisphosphate 3-kinase catalytic subunit delta isoform (Mus musculus, UniProt O35904).
T3 sequence (O35904 whole entry): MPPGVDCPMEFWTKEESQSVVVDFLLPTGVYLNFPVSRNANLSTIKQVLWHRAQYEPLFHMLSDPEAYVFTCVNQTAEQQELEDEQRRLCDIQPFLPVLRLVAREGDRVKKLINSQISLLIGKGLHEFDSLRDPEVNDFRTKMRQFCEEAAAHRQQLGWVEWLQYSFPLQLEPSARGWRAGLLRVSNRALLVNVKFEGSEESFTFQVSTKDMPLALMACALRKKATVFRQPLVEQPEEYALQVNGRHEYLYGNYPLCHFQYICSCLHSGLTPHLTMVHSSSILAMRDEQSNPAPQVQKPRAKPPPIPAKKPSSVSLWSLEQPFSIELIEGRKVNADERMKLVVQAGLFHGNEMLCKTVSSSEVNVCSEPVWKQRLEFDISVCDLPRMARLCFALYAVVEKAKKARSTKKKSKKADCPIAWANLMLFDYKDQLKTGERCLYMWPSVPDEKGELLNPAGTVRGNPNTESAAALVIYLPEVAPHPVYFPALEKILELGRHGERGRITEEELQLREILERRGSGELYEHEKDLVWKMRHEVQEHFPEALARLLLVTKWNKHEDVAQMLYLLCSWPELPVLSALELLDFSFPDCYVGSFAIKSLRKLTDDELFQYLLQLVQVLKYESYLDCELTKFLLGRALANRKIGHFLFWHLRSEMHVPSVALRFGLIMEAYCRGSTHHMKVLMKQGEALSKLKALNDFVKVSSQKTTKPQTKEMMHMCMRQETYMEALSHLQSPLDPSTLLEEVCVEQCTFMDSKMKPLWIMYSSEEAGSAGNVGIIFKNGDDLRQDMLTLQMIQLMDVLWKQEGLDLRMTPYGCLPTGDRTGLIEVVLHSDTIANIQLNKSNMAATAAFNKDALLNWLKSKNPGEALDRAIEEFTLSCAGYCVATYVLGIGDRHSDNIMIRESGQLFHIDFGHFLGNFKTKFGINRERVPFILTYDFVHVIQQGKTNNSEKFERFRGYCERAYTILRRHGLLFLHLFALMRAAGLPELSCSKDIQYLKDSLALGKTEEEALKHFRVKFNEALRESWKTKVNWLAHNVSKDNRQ
Nature of the series: Inhibition of PI3Kdelta in Balb/c mouse splenocytes assessed as reduction in anti-IgM stimulated CD86 expression pretreated for 1 hr followed by anti-IgM stimulation after 24 hrs by flow cytometric analysis. Type of series: cell-based.

A short description of series [7]: Inhibition of PI3Kdelta in 50% rat blood assessed as reduction in anti-IgM stimulated CD86 expression pretreated for 1 hr followed by anti-IgM stimulation after 24 hrs by flow cytometric analysis. A digest of the protocol:
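Rat 50% whole blood; B cells stimulated with anti-IgM/IL-4; readouts pAKT or CD86.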

Series [8] is described as follows: Lipophilicity, log P of the compound by artificial membrane based assay. Type of series: physicochemical.
The nature of series [9]: Intrinsic clearance in rat liver microsomes assessed per mg protein. Type of series: ADME, microsome. The following applies: read-out: CLH.
A short description of series [10]: Equilibrium solubility of the compound at pH 6.8 by LC-MS/MS analysis. Type of series: physicochemical. Conditions: buffer. A digest of the protocol:
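High-throughput equilibrium solubility at pH 6.8, reported in mM.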

Series [11] deals with T4, Phosphatidylinositol 4,5-bisphosphate 3-kinase catalytic subunit alpha isoform (Homo sapiens, UniProt P42336). Nature of the series: Inhibition of recombinant human myristoylated PI3Kalpha catalytic domain expressed in Rat1 cells assessed as reduction in Akt phosphorylation at […] residue after 1 hr by alpha screen Surefire assay. Type of series: cell-based.
Series [12] addresses T4, Phosphatidylinositol 4,5-bisphosphate 3-kinase catalytic subunit alpha isoform. Nature of the series: Inhibition of recombinant PI3Kalpha (unknown origin) using phosphatidyl inositol/n-Octyl-glucoside as substrate measured after 30 mins by KinaseGlo assay.

Values after ≈ are worked out from the molar mass of the structure shown. Bounds are passed on as bounds.

What is called IC50 is the point on the concentration scale where inhibition reaches its midpoint. The logP is the decadic logarithm of the partition coefficient of the neutral form, usually between octanol and water. What is called thermodynamic solubility is solubility found after equilibrating the solid with the medium.

Sequence of Phosphatidylinositol 4,5-bisphosphate 3-kinase catalytic subunit gamma isoform (P48736 whole entry, canonical isoform): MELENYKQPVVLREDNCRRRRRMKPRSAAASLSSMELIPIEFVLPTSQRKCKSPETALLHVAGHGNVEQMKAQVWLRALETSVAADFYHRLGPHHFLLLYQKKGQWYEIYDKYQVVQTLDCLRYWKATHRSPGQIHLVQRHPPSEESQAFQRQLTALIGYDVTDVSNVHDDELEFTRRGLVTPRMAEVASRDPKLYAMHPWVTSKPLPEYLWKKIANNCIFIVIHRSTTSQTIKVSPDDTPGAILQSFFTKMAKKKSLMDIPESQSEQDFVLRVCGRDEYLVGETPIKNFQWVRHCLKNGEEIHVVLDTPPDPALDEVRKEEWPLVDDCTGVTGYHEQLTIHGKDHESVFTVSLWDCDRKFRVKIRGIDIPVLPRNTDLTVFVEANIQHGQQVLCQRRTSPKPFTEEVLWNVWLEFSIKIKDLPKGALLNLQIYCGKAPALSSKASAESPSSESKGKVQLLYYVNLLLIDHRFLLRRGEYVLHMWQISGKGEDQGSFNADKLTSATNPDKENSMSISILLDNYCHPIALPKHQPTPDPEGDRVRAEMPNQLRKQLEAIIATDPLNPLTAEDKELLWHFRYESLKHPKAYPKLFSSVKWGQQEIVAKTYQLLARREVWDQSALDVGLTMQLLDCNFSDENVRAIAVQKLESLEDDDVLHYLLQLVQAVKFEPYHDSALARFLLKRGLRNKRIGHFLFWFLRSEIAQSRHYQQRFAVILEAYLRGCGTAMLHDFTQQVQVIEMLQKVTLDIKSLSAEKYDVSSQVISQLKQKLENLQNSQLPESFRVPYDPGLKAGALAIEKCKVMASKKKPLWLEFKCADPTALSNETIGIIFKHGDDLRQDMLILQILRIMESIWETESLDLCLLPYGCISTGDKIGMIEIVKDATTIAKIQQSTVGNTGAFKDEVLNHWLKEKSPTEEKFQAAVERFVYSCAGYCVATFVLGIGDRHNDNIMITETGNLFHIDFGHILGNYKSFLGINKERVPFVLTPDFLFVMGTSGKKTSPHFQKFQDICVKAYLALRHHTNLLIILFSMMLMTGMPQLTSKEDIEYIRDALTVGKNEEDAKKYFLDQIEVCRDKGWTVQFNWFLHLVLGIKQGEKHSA
T4 sequence (P42336 whole entry, the tested form may be a part, canonical isoform): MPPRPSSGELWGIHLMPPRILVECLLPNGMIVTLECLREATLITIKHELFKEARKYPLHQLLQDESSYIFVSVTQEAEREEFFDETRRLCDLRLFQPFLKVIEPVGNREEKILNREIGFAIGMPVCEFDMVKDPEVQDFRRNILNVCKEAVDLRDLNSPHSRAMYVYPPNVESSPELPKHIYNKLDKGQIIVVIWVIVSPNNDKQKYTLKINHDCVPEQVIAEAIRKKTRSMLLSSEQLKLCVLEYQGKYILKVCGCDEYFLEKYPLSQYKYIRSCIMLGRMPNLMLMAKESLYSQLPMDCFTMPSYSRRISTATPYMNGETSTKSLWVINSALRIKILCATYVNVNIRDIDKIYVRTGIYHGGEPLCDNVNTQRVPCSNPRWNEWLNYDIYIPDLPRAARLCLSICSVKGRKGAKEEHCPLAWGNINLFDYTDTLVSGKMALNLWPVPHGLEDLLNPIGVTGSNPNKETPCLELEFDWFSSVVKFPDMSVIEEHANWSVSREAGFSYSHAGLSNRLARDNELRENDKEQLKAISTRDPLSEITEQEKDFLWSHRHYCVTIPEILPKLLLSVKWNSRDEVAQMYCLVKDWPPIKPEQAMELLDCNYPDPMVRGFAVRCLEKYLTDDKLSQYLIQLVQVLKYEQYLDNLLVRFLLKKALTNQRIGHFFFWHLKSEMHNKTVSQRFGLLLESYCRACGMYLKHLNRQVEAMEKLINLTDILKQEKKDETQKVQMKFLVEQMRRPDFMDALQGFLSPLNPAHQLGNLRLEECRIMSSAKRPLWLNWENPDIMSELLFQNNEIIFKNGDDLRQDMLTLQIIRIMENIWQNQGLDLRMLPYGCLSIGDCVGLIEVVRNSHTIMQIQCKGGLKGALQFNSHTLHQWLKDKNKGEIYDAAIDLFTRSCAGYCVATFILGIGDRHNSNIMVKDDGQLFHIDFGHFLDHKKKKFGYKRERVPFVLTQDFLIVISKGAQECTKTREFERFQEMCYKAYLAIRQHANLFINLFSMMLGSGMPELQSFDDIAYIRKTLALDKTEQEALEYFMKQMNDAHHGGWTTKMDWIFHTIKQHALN
T1 sequence (P42338 whole entry, canonical isoform): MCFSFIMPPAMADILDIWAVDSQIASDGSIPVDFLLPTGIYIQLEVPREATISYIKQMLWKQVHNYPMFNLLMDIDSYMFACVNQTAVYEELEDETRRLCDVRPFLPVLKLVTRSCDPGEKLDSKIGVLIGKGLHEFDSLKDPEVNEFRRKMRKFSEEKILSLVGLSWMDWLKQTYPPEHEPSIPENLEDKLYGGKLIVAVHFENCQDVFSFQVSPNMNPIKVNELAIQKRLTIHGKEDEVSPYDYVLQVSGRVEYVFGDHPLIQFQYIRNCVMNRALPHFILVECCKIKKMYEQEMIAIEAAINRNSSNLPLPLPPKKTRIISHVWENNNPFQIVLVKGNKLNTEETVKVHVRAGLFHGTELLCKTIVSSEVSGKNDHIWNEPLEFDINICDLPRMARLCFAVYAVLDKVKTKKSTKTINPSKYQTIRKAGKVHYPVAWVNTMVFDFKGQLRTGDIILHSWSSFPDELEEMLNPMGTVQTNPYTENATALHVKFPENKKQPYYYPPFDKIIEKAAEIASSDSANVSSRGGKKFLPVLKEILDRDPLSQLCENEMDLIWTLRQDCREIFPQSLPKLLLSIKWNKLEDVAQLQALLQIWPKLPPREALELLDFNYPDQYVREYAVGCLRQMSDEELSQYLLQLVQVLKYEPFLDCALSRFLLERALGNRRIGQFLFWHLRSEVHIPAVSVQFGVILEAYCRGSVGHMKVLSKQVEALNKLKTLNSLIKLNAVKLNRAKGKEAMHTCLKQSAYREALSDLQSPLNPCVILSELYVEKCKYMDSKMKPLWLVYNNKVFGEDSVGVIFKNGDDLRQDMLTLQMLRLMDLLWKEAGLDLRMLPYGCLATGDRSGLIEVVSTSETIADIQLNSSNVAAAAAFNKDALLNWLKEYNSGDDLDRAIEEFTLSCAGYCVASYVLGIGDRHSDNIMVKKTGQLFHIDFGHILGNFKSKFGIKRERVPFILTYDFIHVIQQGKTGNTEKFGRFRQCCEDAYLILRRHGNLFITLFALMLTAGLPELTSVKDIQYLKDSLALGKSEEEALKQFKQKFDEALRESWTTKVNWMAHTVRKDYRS

As to `COc1ncc(N2CCc3ncnc(N[C@H]4CCN(C(=O)C5CCOCC5)C4)c3C2)cc1C`, the IC50 in [1] came to 2.02 µM; in series [2], 3.29 µM; in series [3], 0.03 µM; in series [4], 9.87 µM; in [5] it was 0.358 µM; in [6] it was 0.091 µM. Further, the concentration for half-maximal inhibition (IC50) in series [7] came out at 0.074 µM. The logP in [8] was 2.6. For the same molecule, in series [9], the microsomal CLint came to 22 µL/min/mg. Besides, the solubility (thermodynamic) in [10] was greater than 1000 µM.
Consider `CCC(=O)N1CC[C@H](Oc2ncnc3c2CN(c2cnc(OC)c(C(F)(F)F)c2)CC3)C1`, for which the IC50 in series [1] is 1.71 µM; in series [2], greater than 9.1 µM; in series [3], 0.027 µM; in series [11], 2.6 µM; in [4], 3.11 µM; in [5] it was 0.131 µM. Besides, in [8], the logP is 3.1. In addition, the microsomal CLint in series [9] is 160 µL/min/mg. Further, the thermodynamic solubility in series [10] turned out to be 80 µM (≈ 36.1 µg/mL).
On to `COc1ncc(N2CCc3ncnc(N[C@H]4CCN(C(=O)C5CCOCC5)C4)c3C2)cc1C(F)(F)F`, for which the IC50 was 0.044 µM in series [12]; 0.3 µM in series [1]; 1.06 µM in series [2]; 0.004 µM in series [3]; 2.15 µM in series [11]; 3.99 µM in [4]. Further, the IC50 was 0.015 µM in series [6] and 0.016 µM in series [7]. Moreover, the logP in series [8] came to 2.9. Further, the microsomal CLint in [9] stood at 41 µL/min/mg. For the same molecule, the solubility (thermodynamic) in series [10] worked out at 240 µM (≈ 122 µg/mL).
On to `CCC(=O)N1CC[C@H](Oc2ncnc3c2CN(c2ccc(OC)nc2)CC3)C1`, for which the IC50 in [12] is 6.66 µM; in [1] it was 8.94 µM; in series [2], greater than 9.1 µM; in series [3], 0.132 µM; in series [11], greater than 10 µM; in series [4], greater than 10 µM. For the same molecule, in series [5], the IC50 was determined as 5.39 µM. For the same molecule, the logP in series [8] was 2.2. For the same molecule, the microsomal CLint in series [9] was 35 µL/min/mg. The molecule also returned a thermodynamic solubility in series [10] greater than 1000 µM.
For `CCC(=O)N1CC[C@H](Nc2ncnc3c2CN(c2cnc(OC)c(C)c2)CC3)C1`, the IC50 in [1] stood at 0.951 µM; in series [11], 7.41 µM; in series [4], 7.91 µM; in series [6], 0.087 µM; in series [7], 0.073 µM. Besides, the logP in series [8] was 2.8. In series [10], this molecule showed a solubility (thermodynamic) greater than 1000 µM.
Consider `COc1ncc(N2CCc3ncnc(O[C@H]4CCN(C(=O)C5CCOCC5)C4)c3C2)cc1C`, for which the IC50 in [1] was 4.15 µM; in [2] it was 6.6 µM; in series [3], 0.076 µM; in series [4] it was 6.79 µM; in series [5], 0.143 µM; in series [6] it was 0.098 µM. Also, in series [7], the IC50 was determined as 0.092 µM. The logP in [8] came out at 1.7. In [9], the microsomal CLint came to 60 µL/min/mg. For the same molecule, the thermodynamic solubility in series [10] was greater than 1000 µM.
On to `COc1ccc(N2CCc3ncnc(-c4cccc(OC5CCN(C(C)=O)CC5)c4)c3C2)cn1`, for which the IC50 in series [12] was 2.02 µM; in [1], 8.94 µM; in series [2], greater than 9.1 µM; in series [3], 0.083 µM; in series [11] it was 9.03 µM; in series [4], greater than 10 µM. The IC50 in series [5] came out at 0.374 µM. Moreover, the log partition coefficient (logP) in series [8] came out at 2.2. The microsomal CLint in series [9] was 197 µL/min/mg. In addition, in series [10], the thermodynamic solubility is greater than 1000 µM.
`COc1ncc(N2CCc3ncnc(O[C@H]4CCN(C(=O)C5CCOCC5)C4)c3C2)cc1C(F)(F)F`: the IC50 is 1.33 µM in series [1]; greater than 9.1 µM in [2]; 0.028 µM in [3]; 3.55 µM in series [11]; 3.58 µM in [4]; 0.037 µM in series [5]. Further, the IC50 came out at 0.084 µM in series [6] and 0.058 µM in [7]. In addition, the logP in series [8] turned out to be 2.2. For the same molecule, the microsomal CLint in [9] worked out at 149 µL/min/mg. Further, the thermodynamic solubility in [10] was 270 µM (≈ 137 µg/mL).
Consider `COc1ccc(N2CCc3ncnc(-c4cccc(C(=O)N5CCN(C(C)=O)CC5)c4)c3C2)cn1`, for which the IC50 in series [12] is 6.94 µM; in series [1], greater than 9.1 µM; in [2], greater than 9.1 µM; in series [3] it was 0.065 µM; in series [11], greater than 10 µM; in series [4], greater than 10 µM. For the same molecule, the IC50 in [5] was found to be 2.63 µM. The molecule further gave a logP in series [8] of 0.7. For the same molecule, the microsomal CLint in series [9] was 91 µL/min/mg. Further, in [10], the solubility (thermodynamic) is greater than 1000 µM.
